# Data reported in ChEMBL document CHEMBL1147889, “Synthesis of 6- and 9-alkylaminomethyl furoflavones as gastroprotective agents” (2007).
# Columns and labels:
# Assay type in all cases: functional, Stomach
# Rattus norvegicus [1] = experiment: Gastroprotective activity against ethanol-induced gastric ulcer in fasted rat accessed as number of ulcer at 20 mg/kg, ip; details: route intraperitoneal
# Outline: (§1)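 Rats housed singly, fasted 36 h; test drug given, then 1 h later ulcer induced by oral 1 ml 70% ethanol in distilled water. Killed by cervical dislocation 1 h after ethanol; stomach opened along greater curvature, saline-rinsed, pinned flat. Ulcers counted; each lesion length measured by Vernier caliper, summed as ulcer index. Mean, SD, SE; one-way ANOVA then LSD pairwise test.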
# Rattus norvegicus [2] = experiment: Gastroprotective activity against ethanol-induced gastric ulcer in fasted rat accessed as gastric ulcer index at 20 mg/kg, ip; details: route intraperitoneal; outline: as §1
# Rattus norvegicus [3] = species: Rattus norvegicus; experiment: Preventive index against ethnol-induced gastric ulcer rat in treated group to control group
# Outline: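 Preventive index = percentage inhibition of gastric mucosal damage: PI = 100 − (ulcer index of treated group / ulcer index of control group × 100). Ulcer index is the summed caliper-measured lesion lengths, taken 1 h after oral 1 ml 70% ethanol in 36 h fasted rats dosed 1 h before ethanol. Compared by one-way ANOVA.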
SMILES,Activity (Rattus norvegicus [1]),Activity (Rattus norvegicus [2]),Preventive_index (Rattus norvegicus [3])
COc1c2ccoc2cc2oc(-c3ccccc3)cc(=O)c12 [PINNATIN],23.7,34.8 mm,31.3
COc1c2ccoc2c(CN2CCOCC2)c2oc(-c3ccc(Cl)cc3)cc(=O)c12,26,37.2 mm,26.6
O=c1cc(-c2ccccc2)oc2c(CN3CCOCC3)c3occc3c(O)c12,26.5,37.5 mm,26
COc1c2ccoc2c(CN2CCOCC2)c2oc(-c3cccnc3)cc(=O)c12,25,40.8 mm,19.5
COc1c2ccoc2cc2oc(-c3ccc(Cl)cc3)cc(=O)c12,25.5,33.2 mm,34.5
COc1c2ccoc2cc2oc(-c3ccccc3)c(CN3CCOCC3)c(=O)c12,21.8,29.6 mm,41.6
COc1c2occc2c(OC)c2c(=O)c(CN3CCN(C)CC3)c(-c3cccnc3)oc12,18.8,28.2 mm,44.4
O=c1cc(-c2ccccc2)oc2cc3occc3c(O)c12,25.5,38.3 mm,24.3
COc1c2ccoc2c(CN2CCN(C)CC2)c2oc(-c3cccnc3)cc(=O)c12,23.7,29.7 mm,41.5
O=c1cc(-c2ccc(Cl)cc2)oc2cc3occc3c(O)c12,22.2,33.5 mm,33.9
COc1c2ccoc2c(CN2CCOCC2)c2oc(-c3ccccc3)cc(=O)c12,27.8,39.8 mm,21.4
COc1c2ccoc2cc2oc(-c3cccnc3)c(CN(C)C)c(=O)c12,21.2,31 mm,38.8
O=c1cc(-c2ccc(Cl)cc2)oc2c(CN3CCOCC3)c3occc3c(O)c12,28.5,42.5 mm,16.1
COc1ccc(-c2cc(=O)c3c(OC)c4ccoc4cc3o2)cc1,19.7,24 mm,52.6
